Measurements as given in ChEMBL document CHEMBL3272253, “Relationship of molecular structure to in vivo scintigraphic distribution patterns of carbon-11 labeled compounds. 3. (11C)Hydantoins” (J Med Chem, 1976).

Legend:
Format in all cases: ADME, organism-based, Canis lupus familiaris
Details in all cases: in vivo; call rule not given here
Liver = test: Drug level in iv dosed dog liver by gamma-scintillation counting analysis
In short: (§1)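 Carbon-11-labeled hydantoin, 1–59 mCi of final product, dissolved in 1–1.5% aqueous NaOH and given iv to dogs. Distribution imaged serially for up to 2 hr or more with a scintillation camera fitted with a pinhole collimator (1-cm hyperbolic aperture), with whole-body scintiphotos at about 5 and 30 min. Readout is qualitative to semiquantitative; no coincidence imaging.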

Brain [1] = test: Drug level in iv dosed dog brain by gamma-scintillation counting analysis; in short: as §1
[2] = Drug excretion in iv dosed dog urine by gamma-scintillation counting analysis; in short: as §1
[3] = Drug level in iv dosed dog kidney by gamma-scintillation counting analysis; in short: as §1
[4] = Drug excretion in iv dosed dog bile by gamma-scintillation counting analysis; in short: as §1
Canis familiaris [5] = test: Drug level in iv dosed dog after 5 to 30 mins by gamma-scintillation counting analysis; in short: as §1
Canis familiaris [6] = test: Drug level in iv dosed dog by gamma-scintillation counting analysis; in short: as §1
[7] = Drug level in iv dosed dog lung by gamma-scintillation counting analysis; in short: as §1
Brain [8] = test: Drug level in iv dosed dog brain after 5 to 30 mins by gamma-scintillation counting analysis; in short: as §1
[9] = Drug excretion in iv dosed dog bile after 5 to 30 mins by gamma-scintillation counting analysis; in short: as §1
[10] = Drug level in iv dosed dog vein by gamma-scintillation counting analysis; in short: as §1

Structure (SMILES)	Drug uptake (Liver)	Drug uptake (Brain [1])	Drug excretion [2]	Drug uptake [3]	Drug uptake (Canis familiaris [6])	Drug uptake [7]	other results
O=C1N[11C](=O)C2(CCCCCC2)N1	Active	Active	–	–	–	–	–
CCCC1(c2ccccc2)NC(=O)N[11C]1=O (stereo not given)	–	–	–	–	–	–	Drug uptake (Canis familiaris [5]): Active
O=C1N[11C](=O)C2(CCCCCCC2)N1	–	Not Active	–	–	–	–	–
CCC1(CC)NC(=O)N[11C]1=O	Active	–	metabolite_detected	Active	Active	Active	Drug uptake (Brain [8]): Not Active; Drug excretion [9]: metabolite_notdetected
CC1(CCC(=O)O)NC(=O)N[11C]1=O (stereo not given)	Active	–	metabolite_detected	Active	Active	Active	Drug uptake (Brain [8]): Not Active; Drug excretion [9]: metabolite_notdetected; Drug uptake [10]: Active

Further lines, with some results ahead:

Drug uptake (Liver)	Drug uptake (Brain [1])	Drug excretion [2]	Drug uptake [3]	Drug uptake (Canis familiaris [6])	Drug uptake [7]	Structure (SMILES)	other results
–	Active	metabolite_detected	Active	–	–	O=C1N[11C](=O)C(c2ccccc2)N1c1ccccc1 (stereo not given)	Drug excretion [4]: metabolite_detected
–	Not Active	–	–	–	–	O=C1N[11C](=O)C2(N1)c1ccccc1-c1ccccc12	–
–	Not Active	–	–	–	–	O=C1N[11C](=O)C2(CCCc3ccccc32)N1 (stereo not given)	–
Active	–	metabolite_detected	Active	Active	Active	CSCCC1NC(=O)N[11C]1=O (stereo not given)	–
